Activity calls are given as the source filed them. The rule behind the calls is not given here.
Assays:
Trypanosoma cruzi [1] = assay: (§1) Antitrypanosomal activity against Trypanosoma cruzi IRHOD/VO/2008/SN3 metacyclic forms infected in BALB/c mouse model of chronic Chagas disease subjected to 3 cycles of immunosuppression with 50 mg/kg cyclophosphamide monohydrate for 3 consecutive weeks assessed as parasitemia reactivation level at 5 mg/kg/day, ip administered for 5 consecutive days starting on day 7 post infection until day 12 post infection and measured on day 150 post infection; type: functional
Outline: (§2)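 Female BALB/c mice (6–8 wk, 25–30 g), six per group, were infected ip with 5 × 10^5 metacyclic trypomastigotes from infected mouse blood and dosed ip daily on days 7–12 pi. From day 120 pi a subgroup got three 4-day cycles of cyclophosphamide 50 mg/kg, 3 days apart. Parasites were counted by Neubauer chamber the day after cycle three in 5 μL mandibular-vein blood (1:100 PBS). Reactivation was scored against the matching non-immunosuppressed group; three experiments.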

Trypanosoma cruzi [2] = assay: (§3) Antitrypanosomal activity against Trypanosoma cruzi IRHOD/VO/2008/SN3 metacyclic forms infected in BALB/c mouse model of acute Chagas disease assessed as reduction parasitemia at 5 mg/kg/day, ip administered for 5 consecutive days starting on day 7 post infection until day 12 post infection and measured on day 25 post infection; type: functional, organism-based
Outline: (§4)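 Groups of six female BALB/c mice (6–8 weeks, 25–30 g) inoculated ip with 5 × 10^5 metacyclic trypomastigotes. Dosed ip at 5 or 15 mg/kg/day on days 7–12 pi; untreated infected controls. Mandibular-vein blood (5 μL in 495 μL PBS) counted every 3 days for 40 days in a Neubauer chamber, as parasites/mL.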

Trypanosoma cruzi [3] = assay: as §3, with “40” for “25”; type: functional; design: scale not given: the % may be the effect or the level left; conditions: route intraperitoneal; outline: as §4
[4] = (§5) Toxicity in Trypanosoma cruzi IRHOD/VO/2008/SN3 metacyclic forms infected BALB/c mouse model of acute Chagas disease assessed as mortality incidence at 5 mg/kg/day, ip administered for 5 consecutive days starting on day 7 post infection until day 12 post infection and measured 40 days post infection; type: organism-based; design: route intraperitoneal; conditions: BALB/c, in vivo, read-out: Activity
Outline: (§6)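 Female BALB/c mice (6–8 wk, 25–30 g), six per group, were infected ip with 5 × 10^5 metacyclic trypomastigotes from infected mouse blood. Once infection was confirmed, compound was given ip daily on days 7–12 pi. An infected untreated group served as control. Deaths were recorded during treatment, and parasitemia was counted in mandibular-vein blood every 3 days up to day 40 pi.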

Trypanosoma cruzi [5] = assay: as §3, with “15 to 20” for “25”; type: functional; design: scale not given: the % may be the effect or the level left; outline: as §4
Trypanosoma cruzi [6] = assay: Antitrypanosomal activity against Trypanosoma cruzi IRHOD/VO/2008/SN3 metacyclic forms infected in african green monkey Vero cells assessed as inhibition of trypomastigotes level at IC25 level 0.5 to 10 days; type: functional
Outline: (§7)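 Vero cells in RPMI infected with metacyclic forms at 10:1. Compounds added at IC25 immediately after infection for 12 h at 37 °C, 5% CO2, then washed off. Cultures grown 10 days with fresh medium every 48 h. Giemsa slides scored for % infected cells and amastigotes per cell (>100 cells); trypomastigotes in medium counted. Mean of four.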

Trypanosoma cruzi [7] = assay: Antitrypanosomal activity against Trypanosoma cruzi IRHOD/VO/2008/SN3 metacyclic forms infected in african green monkey Vero cells assessed as inhibition of intracellular amastigotes replication at IC25 level 0.5 to 10 days; type: functional; outline: as §7
Trypanosoma cruzi [8] = assay: Antitrypanosomal activity against Trypanosoma cruzi IRHOD/VO/2008/SN3 metacyclic forms infected in african green monkey Vero cells assessed as inhibition of infection rate at IC25 level 0.5 to 10 days; type: functional; outline: as §7
Trypanosoma cruzi [9] = assay: Antitrypanosomal activity against Trypanosoma cruzi IRHOD/VO/2008/SN3 isolated from mouse blood trypomastigotes incubated for 24 hrs; type: functional, organism-based; conditions: IRHOD/VO/2008/SN3, Blood
Outline: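 Blood from BALB/c mice 7 days post-infection, drawn by cardiac puncture into 3.8% citrate (7:3). Compounds in PBS at 10, 25 and 50 μM final, mixed with infected blood (~1 × 10^6 parasites/mL). Shaken 10 min at room temperature, held 24 h at 4 °C. Parasites counted at 1:100 dilution against a PBS control.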

Trypanosoma cruzi [10] = assay: Antitrypanosomal activity against Trypanosoma cruzi IRHOD/VO/2008/SN3 […] amastigotes infected in african green monkey Vero cells incubated for 72 hrs; type: functional, organism-based; conditions: IRHOD/VO/2008/SN3, Vero
Trypanosoma cruzi [11] = assay: Antitrypanosomal activity against Trypanosoma cruzi IRHOD/VO/2008/SN3 epimastigotes incubated for 72 hrs; conditions: IRHOD/VO/2008/SN3, 72 h
Trypanosoma cruzi [12] = assay: Induction of ultrastructural modifications in Trypanosoma cruzi Maracay at IC25 level incubated for 96 hrs by transmission electron microscopy; type: functional, organism-based
Outline: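 Maracay epimastigotes at 5 × 10^5 cells/mL exposed at IC25 for 96 h. Pellets washed in PBS, fixed in 2% paraformaldehyde/glutaraldehyde in 0.05 M cacodylate (pH 7.4) for 4 h at 4 °C, then examined by TEM.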

Trypanosoma cruzi [13] = assay: (§8) Antitrypanosomal activity against Trypanosoma cruzi IRHOD/VO/2008/SN3 metacyclic forms infected in BALB/c mouse model of chronic Chagas disease subjected to 3 cycles of immunosuppression with 50 mg/kg cyclophosphamide monohydrate for 3 consecutive weeks assessed as change in IgG absorbance level at 15 mg/kg/day, ip administered for 5 consecutive days starting on day 7 post infection until day 12 post infection and measured on day 150 post infection by ELISA; type: functional
Outline: (§9)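 Infected, treated mice (ip 5 or 15 mg/kg/day, days 7–12 pi) kept to day 120. Half then given three 4-day cycles of cyclophosphamide at 50 mg/kg with 3-day gaps; the rest left untreated. Serum IgG measured by ELISA on parasite-excreted Fe-SOD antigen: 1:100 serum, anti-IgG peroxidase 1:1000, OPD, A492, in triplicate. Reported as immunosuppressed minus non-immunosuppressed OD.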

Trypanosoma cruzi [14] = assay: as §8, with “at 5” for “at 15”; type: functional; outline: as §9
Trypanosoma cruzi [15] = assay: as §1, with “at 15” for “at 5”; type: functional; outline: as §2
Trypanosoma cruzi [16] = assay: as §3, with “at 15” for “at 5”, “day 40” for “day 25”; type: functional; design: scale not given: the % may be the effect or the level left; conditions: route intraperitoneal; outline: as §4
Trypanosoma cruzi [17] = assay: Antitrypanosomal activity against Trypanosoma cruzi IRHOD/VO/2008/SN3 metacyclic forms infected in BALB/c mouse model of acute Chagas disease assessed as reduction in parasitemia level at 15 mg/kg/day, ip administered for 5 consecutive days starting on day 7 post infection until day 12 post infection and measured on day 15 post infection relative to untreated control; type: functional; design: scale not given: the % may be the effect or the level left; conditions: route intraperitoneal; outline: as §4
Trypanosoma cruzi [18] = assay: as §5; type: organism-based; design: route intraperitoneal; conditions: in vivo, 960 h; outline: as §6
[19] = Selectivity index, ratio of IC50 for SOD1 in human erythrocytes to IC50 for Trypanosoma cruzi IRHOD/VO/2008/SN3 epimastigotes Iron superoxide dismutase; type: cell-based
Trypanosoma cruzi [20] = assay: Inhibition of Trypanosoma cruzi IRHOD/VO/2008/SN3 epimastigotes Iron superoxide dismutase at 50 uM by spectrophotometry
Outline: (§10)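 Enzyme from sonicated parasites in STE buffer, pH 7.8, or human erythrocyte CuZn-SOD. Activity measured as NBT reduction by superoxide (Beyer–Fridovich): methionine, NBT, Triton X-100 and riboflavin, with A560 read before and after 10 min of light. Compounds tested at 1–100 μM. Mean of five; IC50 by linear regression from Kc.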

[21] = target: Superoxide dismutase [Cu-Zn] (Homo sapiens, UniProt P00441); assay: Inhibition of SOD1 in human erythrocytes by spectrophotometry; type: cell-based; outline: as §10
Superoxide dismutase [Cu-Zn], sequence (P00441 whole entry): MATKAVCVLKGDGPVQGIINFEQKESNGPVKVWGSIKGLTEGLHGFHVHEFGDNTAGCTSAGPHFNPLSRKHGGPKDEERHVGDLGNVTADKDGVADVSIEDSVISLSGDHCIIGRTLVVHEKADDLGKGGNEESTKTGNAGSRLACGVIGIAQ

[22] = Inhibition of Trypanosoma cruzi IRHOD/VO/2008/SN3 epimastigotes Iron superoxide dismutase by spectrophotometry; outline: as §10
[23] = Selectivity index, ratio of IC50 for african green monkey Vero cells to IC50 for Trypanosoma cruzi IRHOD/VO/2008/SN3 blood trypomastigotes; type: toxicity, cell-based; conditions: Vero cells versus Trypanosoma cruzi blood trypomastigotes, read-out: Ratio IC50
[24] = Selectivity index, ratio of IC50 for african green monkey Vero cells to IC50 for Trypanosoma cruzi IRHOD/VO/2008/SN3 intracellular amastigotes; type: toxicity, cell-based; conditions: read-out: Ratio IC50
[25] = Selectivity index, ratio of IC50 for african green monkey Vero cells to IC50 for Trypanosoma cruzi IRHOD/VO/2008/SN3 axenic amastigotes; type: toxicity, cell-based; conditions: Vero cells versus Trypanosoma cruzi axenic amastigotes, read-out: Ratio IC50
[26] = Selectivity index, ratio of IC50 for african green monkey Vero cells to IC50 for Trypanosoma cruzi IRHOD/VO/2008/SN3 epimastigotes; type: toxicity, cell-based; conditions: Vero cells versus Trypanosoma cruzi epimastigotes, read-out: Ratio IC50
[27] = Toxicity against african green monkey Vero cells; type: cell-based, Chlorocebus sabaeus
Trypanosoma cruzi [28] = assay: Antitrypanosomal activity against Trypanosoma cruzi IRHOD/VO/2008/SN3 intracellular amastigotes infected in african green monkey Vero cells incubated for 72 hrs; type: functional, organism-based; conditions: IRHOD/VO/2008/SN3, Vero
Outline: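 Vero cells (1 × 10^4/well) grown 2 days on coverslips, then infected with metacyclic forms at 10:1 for 24 h at 37 °C. Extracellular parasites washed off. Compounds at 1–100 μM for 72 h in RPMI with 10% FBS. Amastigotes counted on methanol-fixed, Giemsa-stained slides against untreated cultures. Mean of four determinations; IC50.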

Trypanosoma cruzi [29] = assay: Effect on glucose metabolism in Trypanosoma cruzi IRHOD/VO/2008/SN3 epimastigotes assessed as excreted acetate level at IC25 level incubated for 96 hrs at 28 degC by [1H]NMR spectroscopy
Trypanosoma cruzi [30] = assay: Effect on glucose metabolism in Trypanosoma cruzi IRHOD/VO/2008/SN3 epimastigotes assessed as excreted ethanol level at IC25 level incubated for 96 hrs at 28 degC by [1H]NMR spectroscopy
Trypanosoma cruzi [31] = assay: Effect on glucose metabolism in Trypanosoma cruzi IRHOD/VO/2008/SN3 epimastigotes assessed as excreted succinate level at IC25 level incubated for 96 hrs at 28 degC by [1H]NMR spectroscopy
Trypanosoma cruzi [32] = assay: Effect on glucose metabolism in Trypanosoma cruzi IRHOD/VO/2008/SN3 epimastigotes assessed as excreted L-alanine level at IC25 level incubated for 96 hrs at 28 degC by [1H]NMR spectroscopy
Trypanosoma cruzi [33] = assay: Effect on glucose metabolism in Trypanosoma cruzi IRHOD/VO/2008/SN3 epimastigotes assessed as excreted L-lactate level at IC25 level incubated for 96 hrs at 28 degC by [1H]NMR spectroscopy

SMILES | inhibition (INH) (Trypanosoma cruzi [6]) | inhibition (INH) (Trypanosoma cruzi [7]) | inhibition (INH) (Trypanosoma cruzi [8]) | IC50 (Trypanosoma cruzi [9]) | IC50 (Trypanosoma cruzi [10]) | IC50 (Trypanosoma cruzi [11]) | Activity (Trypanosoma cruzi [12]) | Ratio IC50 [19] | IC50 [21] | IC50 [22] | selectivity ratio [23] | selectivity ratio [24] | selectivity ratio [25] | selectivity ratio [26] | IC50 [27] | IC50 (Trypanosoma cruzi [28]) | Activity (Trypanosoma cruzi [29]) | Activity (Trypanosoma cruzi [30]) | Activity (Trypanosoma cruzi [31]) | Activity (Trypanosoma cruzi [32]) | other results
O=C(Cn1ccnc1[N+](=O)[O-])NCc1ccccc1 [BENZNIDAZOLE] | 41.6% | 12.5% | 39.4% | 16.4 µM | 18.9 µM | 15.9 µM |  |  |  |  |  |  |  |  |  |  |  |  |  |  | Activity (Trypanosoma cruzi [1]): 36%; Activity (Trypanosoma cruzi [2]): Active; Activity (Trypanosoma cruzi [3]): 16.7%; mortality at 960 h [4]: 20%; Activity (Trypanosoma cruzi [5]; route intraperitoneal): 15.3%
Clc1nnc(NCCc2c[nH]cn2)c2ccccc12 | 85.1% | 62.9% | 83.9% | 9.2 µM | 10.1 µM | 8.7 µM | Active | 5.5 | 71.5 µM | 12.9 µM | 46.5 | 45.5 | 42.3 | 49.1 | 427 µM | 9.4 µM | -21% | -12% | inactive | -13% | deltaA (Trypanosoma cruzi [13]): 0.0067; deltaA (Trypanosoma cruzi [14]): 0.0103; Activity (Trypanosoma cruzi [15]): 4%; Activity (Trypanosoma cruzi [1]): 9%; Activity (Trypanosoma cruzi [16]): 74%; Activity (Trypanosoma cruzi [2]): Active; Activity (Trypanosoma cruzi [17]): 59%; Activity (Trypanosoma cruzi [18]): Non-toxic; Activity (Trypanosoma cruzi [5]): Active; inhibition (Trypanosoma cruzi [20]): 100%; Activity (Trypanosoma cruzi [33]): -33%
c1ccc2c(NCCc3c[nH]cn3)nnc(NCCc3c[nH]cn3)c2c1 | 63.8% | 48.7% | 65.1% | 22.5 µM | 15.2 µM | 13 µM | Active | 2.6 |  | 48 µM |  |  |  |  |  | 18.1 µM | -10% | inactive | inactive | inactive | Activity (Trypanosoma cruzi [33]): -15%
c1ccc2c(NCCCn3ccnc3)nnc(NCCCn3ccnc3)c2c1 | 57.8% | 41.1% | 51.5% | 16.9 µM | 12.4 µM | 17.4 µM | Active | 1.6 | 66 µM | 41.7 µM | 17.8 | 18.2 | 24.2 | 17.3 | 302 µM | 16.6 µM | -21% | inactive | inactive | inactive | Activity (Trypanosoma cruzi [33]): -24%
c1ccc2c(NCCc3cnc[nH]3)nnc(NCCc3cnc[nH]3)c2c1 |  |  |  |  |  |  |  |  | 125 µM |  | 14.4 | 17.9 | 21.3 | 24.9 | 324 µM |  |  |  |  |  | 
Clc1nnc(NCCCn2ccnc2)c2ccccc12 | 73.9% | 55.8% | 80.3% | 10.2 µM | 10.6 µM | 8.8 µM | Active | 5.8 | 83.1 µM | 14.4 µM | 42.8 | 49.1 | 41.2 | 49.6 | 437 µM | 8.9 µM | -54% | -16% | inactive | -27% | deltaA (Trypanosoma cruzi [13]): 0.0096; deltaA (Trypanosoma cruzi [14]): 0.0143; Activity (Trypanosoma cruzi [15]): 8%; Activity (Trypanosoma cruzi [1]): 21%; Activity (Trypanosoma cruzi [16]): 61%; Activity (Trypanosoma cruzi [2]): Active; Activity (Trypanosoma cruzi [17]): 64%; Activity (Trypanosoma cruzi [18]): Non-toxic; Activity (Trypanosoma cruzi [5]): Active; inhibition (Trypanosoma cruzi [20]): 100%; Activity (Trypanosoma cruzi [33]): -38%

— ChEMBL document CHEMBL2176896, “Phthalazine derivatives containing imidazole rings behave as Fe-SOD inhibitors and show remarkable anti-T. cruzi activity in immunodeficient-mouse mode of infection” (J Med Chem, 2012)
